Results on nine compounds are retold here after ChEMBL document CHEMBL1153346, “Structure-activity study of pentamidine analogues as antiprotozoal agents” (J Med Chem, 2009).

The nature of data set [1]: Selectivity index, ratio of IC50 for rat L6 cells to IC50 for chloroquine-resistant Plasmodium falciparum K1. Type of data set: toxicity, cell-based. As to conditions: read-out: Ratio IC50. The essentials:
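Ratio of L6 IC50 to K1 IC50. L6 cells: Alamar blue assay after 70 h, 37 °C. K1: [3H]-hypoxanthine incorporation in infected red cells over 48 + 24 h at 37 °C under low O2. IC50s from sigmoidal curves, two independent runs in duplicate.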

For another data set, the system named is Plasmodium falciparum. Description: Antiprotozoal activity after 48 hrs against chloroquine-resistant Plasmodium falciparum K1 infected erythrocytes by [3H]hypoxanthine uptake. The format is functional, organism-based. The essentials: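 Erythrocytic stages in infected human red cells (hematocrit 1.25%, parasitemia 0.3%) in supplemented RPMI 1640 with Albumax II. Serial dilutions incubated at 37 °C in 93% N2/4% CO2/3% O2. [3H]-hypoxanthine (0.5 µCi/well) added at 48 h, then 24 h more. Incorporation counted by scintillation. IC50 from sigmoidal curves; two independent runs in duplicate.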

The subject of data set [2] is Trypanosoma brucei rhodesiense. Description: Antitrypanosomal activity against Trypanosoma brucei rhodesiense STIB900 trypomastigotes infected in NMRI mouse assessed as mouse survival at 20 mg/kg, ip administered from day 3 to day 6 postinfection. Type of data set: functional. As to conditions: route intraperitoneal. The method, boiled down:
(§1)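 STIB900 acute mouse model. Dosing was intraperitoneal, daily for four days, in DMSO diluted with water to 10% final DMSO. An infected untreated control group was kept. Tail blood was checked for parasitemia to day 60, and deaths were recorded to give mean survival days. Mice surviving and aparasitemic at day 60 counted as cured.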

Data set [3] is described as follows: Selectivity index, ratio of IC50 for rat L6 cells to IC50 for Trypanosoma brucei rhodesiense STIB900 trypomastigotes. The format is toxicity, cell-based. The conditions noted are these: read-out: Ratio IC50. The essentials:
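Ratio of L6 IC50 to STIB900 IC50. L6 cells: 4000/well in RPMI 1640 with 10% FBS, 70 h at 37 °C. Bloodstream forms: 2000/well in supplemented MEM with 15% horse serum, 70 h at 37 °C. Both read by Alamar blue fluorescence; IC50s from sigmoidal curves, two independent runs in duplicate.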

The subject of a further data set is L6. Description: Cytotoxicity against rat L6 cells after 70 hrs by alamar blue assay. The format is cell-based. As to conditions: L6, 70 h. The essentials:
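L6 rat myoblasts, 4000 per well, in RPMI 1640 with 2 mM L-glutamine, HEPES, NaHCO₃ and 10% FBS. Exposed to serial dilutions (DMSO ≤1%) for 70 h at 37 °C in humidified 5% CO₂. Resazurin then added for 2-3 h; fluorescence read at ex 536/em 588 nm. IC50 from sigmoidal curves; two independent runs in duplicate.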
Background: Alamar Blue is a resazurin reagent that responds to reducing activity.

Data set [4] concerns Trypanosoma brucei rhodesiense. The data set is described as follows: Antitrypanosomal activity against Trypanosoma brucei rhodesiense STIB900 trypomastigotes infected in NMRI mouse assessed as mouse survival at 5 mg/kg, ip administered from day 3 to day 6 postinfection. Type of data set: functional. The conditions noted are these: route intraperitoneal. The essentials: as §1

A further data set deals with Leishmania donovani. The data set is described as follows: Antiprotozoal activity against Leishmania donovani MHOM/SD/62/1S-CL2D axenic amastigotes after 72 hrs. The format is functional, organism-based. The essentials:
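L. donovani axenic amastigotes, adapted from promastigotes and grown in amastigote medium at 37 °C. 6 × 10⁴ parasites per well with 2-fold compound dilutions (DMSO ≤1%), incubated 72 h at 37 °C in humidified 5% CO₂. Growth read by tetrazolium (CellTiter) absorbance at 490 nm. IC50 from a four-parameter dose-response fit. Average of duplicate determinations.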

Data set [5] concerns Trypanosoma brucei rhodesiense. Description: Antitrypanosomal activity against Trypanosoma brucei rhodesiense STIB900 trypomastigotes infected in NMRI mouse assessed as survival and aparasitemic condition at 5 mg/kg, ip administered from day 3 to day 6 postinfection measured after 60 days postinfection. Set-up: dose 5 mg/kg. The format is functional, organism-based. The method, boiled down: (§2)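 STIB900 acute mouse model with 4 mice per group. Compound in DMSO diluted with water to a final 10% DMSO, given intraperitoneally once daily for four days. An infected, untreated control group was included. Tail blood checked for parasitemia until day 60. Mice alive and aparasitemic at day 60 counted as cured; deaths recorded for mean survival time.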

Data set [6] deals with Trypanosoma brucei rhodesiense. The data set is described as follows: Antiprotozoal activity against Trypanosoma brucei rhodesiense STIB900 trypomastigotes after 70 hrs by alamar blue assay. The format is functional, organism-based. The essentials:
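Bloodstream forms, 2000 per well, in MEM with Earle's salts plus 0.2 mM 2-mercaptoethanol, 1 mM pyruvate, 0.5 mM hypoxanthine and 15% heat-inactivated horse serum. Exposed to serial dilutions (DMSO ≤1%) for 70 h at 37 °C in 5% CO₂. Resazurin then added for a further 2-6 h. IC50 from sigmoidal curves; two independent runs in duplicate.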

Data set [7] is described as follows: Selectivity index, ratio of IC50 for rat L6 cells to IC50 for Leishmania donovani MHOM/SD/62/1S-CL2D axenic amastigotes. The conditions noted are these: read-out: Ratio IC50. The format is toxicity, cell-based. The essentials:
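Amastigotes: 6 × 10⁴ parasites/well with 2-fold dilutions, 72 h at 37 °C in 5% CO2. Growth read by tetrazolium CellTiter absorbance at 490 nm; IC50 from a four-parameter dose-response fit.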

Data set [8] has as its system Trypanosoma brucei rhodesiense. The data set is described as follows: Antitrypanosomal activity against Trypanosoma brucei rhodesiense STIB900 trypomastigotes infected in NMRI mouse assessed as survival and aparasitemic condition at 10 mg/kg, ip administered from day 3 to day 6 postinfection measured after 60 days postinfection. Type of data set: functional, organism-based. More on the design: dose 10 mg/kg. The essentials: as §2

For data set [9], the system named is Trypanosoma brucei rhodesiense. Description: Antitrypanosomal activity against Trypanosoma brucei rhodesiense STIB900 trypomastigotes infected in NMRI mouse assessed as mouse survival at 10 mg/kg, ip administered from day 3 to day 6 postinfection. The format is functional. The conditions noted are these: route intraperitoneal. The method, boiled down: as §1

Data set [10] relates to Trypanosoma brucei rhodesiense. Description: Antitrypanosomal activity against Trypanosoma brucei rhodesiense STIB900 trypomastigotes infected in NMRI mouse assessed as survival and aparasitemic condition at 8 mg/kg, ip administered from day 3 to day 6 postinfection measured after 60 days postinfection. Type of data set: functional, organism-based. More on the design: dose 8 mg/kg.

The test system of data set [11] is Trypanosoma brucei rhodesiense. The data set is described as follows: Antitrypanosomal activity against Trypanosoma brucei rhodesiense STIB900 trypomastigotes infected in NMRI mouse assessed as mouse survival at 8 mg/kg, ip administered from day 3 to day 6 postinfection. The conditions noted are these: route intraperitoneal. The format is functional.
Data set [12] has as its system Trypanosoma brucei rhodesiense. Description: Antitrypanosomal activity against Trypanosoma brucei rhodesiense STIB900 trypomastigotes infected in NMRI mouse assessed as mouse survival at 1 mg/kg, ip administered from day 3 to day 6 postinfection. The format is functional. As to conditions: route intraperitoneal.
Data set [13] deals with Trypanosoma brucei rhodesiense. The data set is described as follows: Antitrypanosomal activity against Trypanosoma brucei rhodesiense STIB900 trypomastigotes infected in NMRI mouse assessed as survival and aparasitemic condition at 2 mg/kg, ip administered from day 3 to day 6 postinfection measured after 60 days postinfection. The format is functional, organism-based. Set-up: dose 2 mg/kg.

Data set [14] has as its system Trypanosoma brucei rhodesiense. Description: Antitrypanosomal activity against Trypanosoma brucei rhodesiense STIB900 trypomastigotes infected in NMRI mouse assessed as mouse survival at 2 mg/kg, ip administered from day 3 to day 6 postinfection. The conditions noted are these: route intraperitoneal. The format is functional.
For the next data set, the system named is Mus musculus. Description: Toxicity in NMRI mouse infected with Trypanosoma brucei rhodesiense STIB900 trypomastigotes at 20 mg/kg, ip administered from day 3 to day 6 postinfection. The conditions noted are these: in vivo. Set-up: dose 20 mg/kg, route intraperitoneal. Type of data set: organism-based.
Data set [15] concerns Trypanosoma brucei rhodesiense. Description: Antitrypanosomal activity against Trypanosoma brucei rhodesiense STIB900 trypomastigotes infected in NMRI mouse assessed as survival and aparasitemic condition at 20 mg/kg, ip administered from day 3 to day 6 postinfection measured after 60 days postinfection. Type of data set: functional, organism-based. Set-up: dose 20 mg/kg. The essentials:
as §2

Activity calls are given as the source filed them. No cut-off for these calls is given here.

`Cl.Cl.c1cc(C2=NCCN2)ccc1OCCCCOc1ccc(C2=NCCN2)cc1`: the selectivity ratio in [1] was 2020; in data set [3] it was 257; in [7], 20. Also, the IC50 in the data set on Plasmodium falciparum was determined as 31 nM; with L6, 62700 nM; in the data set with Leishmania donovani it was 3060 nM; in data set [6] it was 244 nM. For the same compound, the values for the Survival in data set [2] and in [4] were above 41.5 days and 7.8 days, respectively. Besides, the result in data set [5] was inactive.

Regarding `COc1cc(C2=NCCN2)ccc1OCCCCOc1ccc(C2=NCCN2)cc1OC.Cl.Cl`, the selectivity ratio is above 8200 in [1], above 2410 in data set [3] and above 4 in data set [7]. Besides, the IC50 was 20 nM in the data set with Plasmodium falciparum, above 164000 nM with L6, 38900 nM in the data set with Leishmania donovani and 68 nM in data set [6]. Besides, in data set [8], the result was inactive. Further, the Survival in data set [9] was 18.3 days.

As for `Cl.Cl.c1cc(C2=NCCN2)ccc1OCCCOc1ccc(C2=NCCN2)cc1`, the results for the selectivity ratio in data set [1], in data set [3] and in data set [7] were 7530, 685 and 26, respectively. The IC50 was determined as 10 nM in the data set on Plasmodium falciparum, 75300 nM with L6, 2880 nM with Leishmania donovani and 110 nM in data set [6]. Also, the Survival in data set [2] is above 51 days; in data set [9], 22.8 days. Further, in [8], the result was inactive.

Take `Nc1nc(N)nc(Nc2ccc([As]3SCC(CO)S3)cc2)n1` (configuration not stated) [MELARSOPROL]: the result in data set [10] and in data set [13] was Active. The Survival is above 60 days in data set [11], above 51.5 days in data set [12] and above 60 days in data set [14].

In the case of `COc1cc(C(=N)N)ccc1OCCCCOc1ccc(C(=N)N)cc1OC.Cl.Cl`, the figures for the selectivity ratio in data set [1], in data set [3] and in data set [7] were above 4250, above 693 and above 5, respectively. Also, the IC50 was 44 nM in the data set with Plasmodium falciparum, above 187000 nM in the data set with L6, 38100 nM in the data set with Leishmania donovani and 270 nM in data set [6]. In addition, the result in data set [8] was inactive. Further, in data set [9], the Survival was determined as 17.5 days.

As to `CCOC(=O)c1cc(C(=N)NC(C)C)ccc1OCCCCCOc1ccc(C(=N)NC(C)C)cc1C(=O)OCC.Cl.Cl`, the Activity result with Mus musculus is given as “Toxic”. For the same compound, the values for the selectivity ratio in [1], in data set [3] and in [7] were above 10800, above 2740 and 2, respectively. Further, the IC50 with Plasmodium falciparum is 13 nM; with L6 it was above 140000 nM; in the data set with Leishmania donovani, 55900 nM; in data set [6], 51 nM. For the same compound, in [2], the Survival came out at 5.5 days. The outcome in [15] was inactive.

Consider `Cl.Cl.N=C(N)c1cccc(OCCCCOc2cccc(C(=N)N)c2)c1`, for which the results for the selectivity ratio in data set [1], in data set [3] and in data set [7] were 762, 286 and 4, respectively. The IC50 in the data set on Plasmodium falciparum came out at 21 nM; in the data set on L6, 16000 nM; in the data set on Leishmania donovani, 4460 nM; in [6], 56 nM. Moreover, the Survival in data set [2] was above 43 days; in data set [9] it was 20 days. For the same compound, the outcome in [8] was inactive.

`Cl.Cl.Cl.Cl.N=C(N)c1ccc(OCCCCOc2ccc(C(=N)N)cc2Cl)c(Cl)c1`: the selectivity ratio stood at 574 in data set [1], 260 in [3] and 5 in data set [7]. Besides, the IC50 in the data set with Plasmodium falciparum was determined as 19 nM; in the data set on L6, 10900 nM; in the data set on Leishmania donovani it was 2130 nM; in data set [6], 42 nM. Also, the Survival in data set [2] was above 41.5 days; in data set [9], 22 days. Also, in [8], the result was inactive.

For `COc1cc(C2=NCCN2)ccc1OCCCCCOc1ccc(C2=NCCN2)cc1OC.Cl.Cl`, the selectivity ratio in data set [1] was above 8320; in data set [3] it was above 3950; in [7], above 4. The IC50 was 19 nM in the data set on Plasmodium falciparum, above 158000 nM in the data set on L6, 36300 nM in the data set on Leishmania donovani and 40 nM in [6]. In [8], the outcome was inactive. In addition, in data set [9], the Survival was above 31.8 days.

In general, IC50 refers to the midpoint of a concentration-inhibition curve.
